Data published in PMC3144551 (Science signaling, 2011).
“Also recorded” adds a separate entry of the source.

Columns and labels:
MrgprA3 = assay: Calcium imaging of MrgprA3-expressing CHO cells; type: cell-based, mouse; conditions: chloroquine 100 µM; n = 155 cells
How it was run: (§1)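 Each receptor was transfected individually into CHO cells. Cells were loaded with fura-2 acetoxymethyl ester for 45 min at 37°C, washed, and imaged at 340- and 380-nm excitation to detect intracellular free Ca2+. There were at least three independent experiments, with at least 100 cells analysed each time.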

[1] = test system: WT DRG neurons electroporated with siRNA; assay: Calcium imaging of WT DRG neurons electroporated with siRNA; type: cell-based, mouse; conditions: CQ 1 mM
MrgprC11 [2] = target: T1, MrgprC11 (Mus musculus, UniProt Q8CIP3); assay: Calcium imaging of MrgprC11-expressing CHO cells; type: cell-based; conditions: for activation of MrgprC11 (calcium response): MrgprC11-expressing CHO cells, concentration not given
T1 sequence (Q8CIP3 1-322): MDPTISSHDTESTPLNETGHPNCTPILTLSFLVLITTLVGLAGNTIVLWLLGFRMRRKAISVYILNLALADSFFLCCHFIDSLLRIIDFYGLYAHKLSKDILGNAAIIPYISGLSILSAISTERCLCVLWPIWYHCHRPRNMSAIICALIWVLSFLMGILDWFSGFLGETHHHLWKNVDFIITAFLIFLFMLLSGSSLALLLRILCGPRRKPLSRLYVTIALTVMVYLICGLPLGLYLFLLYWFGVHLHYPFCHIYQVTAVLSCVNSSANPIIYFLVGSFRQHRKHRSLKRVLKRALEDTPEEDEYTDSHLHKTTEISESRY

human MrgprX2 = assay: Calcium imaging of MrgprX2-expressing CHO cells; type: cell-based; conditions: Ca^2+ imaging, fig. S4
How it was run: as §1

human MrgprX1 = assay: Calcium imaging of MrgprX1-expressing CHO cells; type: cell-based; conditions: Ca^2+ imaging, fig. S4
How it was run: as §1

human MrgprX3 = assay: Calcium imaging of MrgprX3-expressing CHO cells; type: cell-based; conditions: Ca^2+ imaging, fig. S4
How it was run: as §1

human MrgprX4 = assay: Calcium imaging of MrgprX4-expressing CHO cells; type: cell-based; conditions: Ca^2+ imaging, fig. S4
How it was run: as §1

human subjects = conditions: ref [5], cited from earlier work
MrgprC11 [3] = target: T1, MrgprC11; assay: Calcium imaging of Mrgpr-clusterΔ^−/− DRG neurons electroporated with MrgprC11; type: cell-based; conditions: MrgprC11-expressing Mrgpr-clusterΔ^−/− neurons, n = 66; BAM(8–22) 2 µM
DRG neurons = assay: Whole-cell current-clamp recording of cultured DRG neurons; type: cell-based, mouse; conditions: n = 6; perfused with 1 mM SLIGRL or BAM(8–22) for 20 s, pH 7.38, room temperature (~25°C)
MrgprC11 [4] = target: T1, MrgprC11; conditions: ref [8], [11]; cited from earlier work
mice [5] = conditions: cited from earlier work
mice [6] = assay: Scratching behavior after injection into the nape of the neck; type: in vivo, mouse; conditions: trypsin 200 µg, 50 µl, PAR2^−/− n = 6 vs WT n = 6
How it was run: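 Male mice aged 2 to 3 months (20 to 30 g) were backcrossed to C57BL/6 for at least 10 generations and scored blind to genotype. A scratching bout was continuous hindpaw scratching directed at the injection site. Bouts were counted in 5-min intervals over a 30-min observation period after injection.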

mouse hindpaws = assay: Thermal hyperalgesia, paw withdrawal latency to radiant heat; type: in vivo; conditions: trypsin 100 ng, 10 µl, intraplantar; WT n = 7, Mrgpr-clusterΔ^−/− n = 8, PAR2^−/− n = 10

## CCN(CC)CCCC(C)Nc1ccnc2cc(Cl)ccc12 (stereo not shown) [chloroquine]
MrgprA3
  calcium response, MrgprA3-expressing CHO cells: could be activated by chloroquine; also recorded: responded
[1]; WT DRG neurons + MrgprA3 siRNA
  chloroquine sensitivity: abolished the chloroquine response
[1]; WT DRG neurons + MrgprA3 siRNA, listed as CQ
  chloroquine sensitivity: completely abolished CQ sensitivity
[1]; WT DRG neurons + MrgprC11 siRNA, n = 7 CQ-sensitive neurons
  chloroquine sensitivity: still sensitive

## LRGILS-NH2
MrgprC11 [2]
  activation of MrgprC11 (calcium response): None of these derivatives induced significant calcium responses in cells

## SLIGKV
Human MrgprX2
  calcium response, MrgprX2-expressing CHO cells: exhibited a response
Human MrgprX1
  calcium response, MrgprX1-expressing CHO cells: insensitive to the peptide
Human MrgprX3
  calcium response, MrgprX3-expressing CHO cells: insensitive to the peptide
Human MrgprX4
  calcium response, MrgprX4-expressing CHO cells: insensitive to the peptide
Human subjects; intracutaneous injection, low millimolar range
  itch in human subjects: provokes itch in human subjects

## SLIGRL [SLIGRL without amidation (−NH2)]
MrgprC11 [2]
  activation of MrgprC11 (calcium response): None of these derivatives induced significant calcium responses in cells

## bovine adrenal medulla peptide [BAM(8–22)]
MrgprC11 [2]; BAM(8–22) 2 µM, n = 150 cells
  calcium response, MrgprC11-expressing CHO cells: responded
MrgprC11 [3]
  increase in [Ca^2+]i: showed increased [Ca^2+]i
DRG neurons
  action potentials evoked in SLIGRL-sensitive WT DRG neurons: All of them also generated action potentials
MrgprC11 [4]
  agonism at MrgprC11: specific agonist for MrgprC11
Mice [5]; Mrgpr-clusterΔ^−/− mice, ref [8]
  evoked scratching in Mrgpr-clusterΔ^−/− mice: reduced
Mice [5]; ref [8]
  Mrgpr-dependent scratching response: induces an Mrgpr-dependent scratching response

## trypsin
Mice [6]
  trypsin-induced scratching in PAR2^−/− mice: significantly stronger in PAR2^−/− mice; also recorded: scratched significantly more than did wild-type controls
Mouse hindpaws
  trypsin-induced thermal hyperalgesia (paw withdrawal latency): comparable among wild-type, Mrgpr knockout, and PAR2 knockout mice; also recorded: comparable among the three groups
Mice [5]; injection into nape of neck, ref [4]
  scratching response to trypsin in mice: induces a scratching response
Mice [5]; intradermal injection, ref [3], [4]
  scratching behavior in mice: elicit scratching behavior in mice
Human subjects; skin application, [6]
  itch in humans: induces itch in humans
